Results on 19 molecules are retold here after ChEMBL document CHEMBL1129477, “Structure-activity relationships of the quinolone antibacterials against mycobacteria: effect of structural changes at N-1 and C-7” (J Med Chem, 1996).

Values after ≈ are worked out from the molar mass of the structure shown.

What all share (format): functional
For one assay, the system named is Escherichia coli. Put plainly: Anti-bacterial activity was tested against Gram-negative EC-1 bacterium. The procedure, abridged:
(§1)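 Standard microtitration MIC determination (µg/mL) against four representative Gram-negative and Gram-positive bacterial strains.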

Assay [1] has as its system Mycolicibacterium fortuitum. Description: Anti-bacterial activity tested against Mycobacterium fortuitum (ATCG 6841).
For assay [2], the system named is Mycolicibacterium smegmatis. Description: Anti-bacterial activity tested against Mycobacterium smegmatis (ATCG 19420).
A further assay has as its system Pseudomonas aeruginosa. Description: Anti-bacterial activity tested against Gram-negative PA-7 bacterium. The procedure, abridged:
as §1

The subject of the next assay is Staphylococcus aureus. Description: Anti-bacterial activity was tested against Gram-positive SA-13 bacterium. The procedure, abridged: as §1
A further assay concerns Streptococcus pyogenes. Description: Anti-bacterial activity tested against Gram-positive SP1-1 bacterium. The procedure, abridged:
as §1

The MIC is the least concentration at which growth counts as inhibited. A high value points to weaker potency. For the molecule `CN1CCN(c2cc3c(cc2F)c(=O)c(C(=O)O)cn3-c2ccc(F)cc2F)CC1`, the minimal inhibitory concentration (MIC) against Escherichia coli turned out to be 0.2 µg/mL (≈ 0.479 µM); in assay [1], 0.25 µg/mL (≈ 0.599 µM); in assay [2] it was 0.5 µg/mL (≈ 1.2 µM); against Pseudomonas aeruginosa, 0.8 µg/mL (≈ 1.92 µM); against Staphylococcus aureus, 0.2 µg/mL (≈ 0.479 µM); against Streptococcus pyogenes, 1.6 µg/mL (≈ 3.83 µM).
In the case of `CCNCC1CCN(c2cc3c(cc2F)c(=O)c(C(=O)O)cn3C2CC2)C1` (centres undefined), the MIC is 0.1 µg/mL (≈ 0.268 µM) against Escherichia coli; 0.5 µg/mL (≈ 1.34 µM) in assay [1]; 0.5 µg/mL (≈ 1.34 µM) in assay [2]; 1.6 µg/mL (≈ 4.28 µM) in the assay with Pseudomonas aeruginosa; 0.8 µg/mL (≈ 2.14 µM) against Staphylococcus aureus; 0.8 µg/mL (≈ 2.14 µM) against Streptococcus pyogenes.
In the case of `CC1CN(c2cc3c(cc2F)c(=O)c(C(=O)O)cn3C2CC2)CC(C)N1` (centres undefined), the minimum inhibitory concentration (MIC) against Escherichia coli is 0.05 µg/mL (≈ 0.139 µM); in assay [1], 0.06 µg/mL (≈ 0.167 µM); in assay [2], 0.13 µg/mL (≈ 0.362 µM); in the assay on Pseudomonas aeruginosa, 0.8 µg/mL (≈ 2.23 µM); in the assay on Staphylococcus aureus it was 0.4 µg/mL (≈ 1.11 µM); against Streptococcus pyogenes, more than 3.1 µg/mL.
Regarding `O=C(O)c1cn(C2CCC2)c2cc(N3CCNCC3)c(F)cc2c1=O`, the minimal inhibitory concentration (MIC) is 0.4 µg/mL (≈ 1.16 µM) against Escherichia coli; 0.5 µg/mL (≈ 1.45 µM) in assay [1]; 2 µg/mL (≈ 5.79 µM) in assay [2]; 1.6 µg/mL (≈ 4.63 µM) in the assay on Pseudomonas aeruginosa; 3.1 µg/mL (≈ 8.98 µM) in the assay with Staphylococcus aureus; more than 3.1 µg/mL against Streptococcus pyogenes.
With `NC1CCN(c2cc3c(cc2F)c(=O)c(C(=O)O)cn3C2CCC2)C1` (centres undefined), the MIC against Escherichia coli came out at 0.4 µg/mL (≈ 1.16 µM); in assay [1] it was 1 µg/mL (≈ 2.9 µM); in assay [2] it was 1 µg/mL (≈ 2.9 µM); in the assay with Pseudomonas aeruginosa it was 1.6 µg/mL (≈ 4.63 µM); against Staphylococcus aureus, 3.1 µg/mL (≈ 8.98 µM); in the assay on Streptococcus pyogenes it was 1.6 µg/mL (≈ 4.63 µM).
For `CCn1cc(C(=O)O)c(=O)c2cc(F)c(N3CC(C)NC(C)C3)cc21` (centres undefined), the minimum inhibitory concentration (MIC) in the assay with Escherichia coli was 0.4 µg/mL (≈ 1.15 µM); in assay [1] it was 0.13 µg/mL (≈ 0.374 µM); in assay [2], 1 µg/mL (≈ 2.88 µM); in the assay with Pseudomonas aeruginosa, 3.1 µg/mL (≈ 8.92 µM); against Staphylococcus aureus it was 0.8 µg/mL (≈ 2.3 µM); against Streptococcus pyogenes, more than 3.1 µg/mL.
Take `CNCC1CCN(c2cc3c(cc2F)c(=O)c(C(=O)O)cn3C(C)C)C1` (centres undefined): the MIC against Escherichia coli was 3.1 µg/mL (≈ 8.58 µM); in assay [1], 2 µg/mL (≈ 5.53 µM); in assay [2] it was 8 µg/mL (≈ 22.1 µM); in the assay with Pseudomonas aeruginosa, more than 3.1 µg/mL; against Staphylococcus aureus, 3.1 µg/mL (≈ 8.58 µM); against Streptococcus pyogenes, 3.1 µg/mL (≈ 8.58 µM).
Consider `CCC1CN(c2cc3c(cc2F)c(=O)c(C(=O)O)cn3C2CC2)CCN1` (centres undefined), for which the MIC with Escherichia coli stood at 0.1 µg/mL (≈ 0.278 µM); in assay [1] it was 0.13 µg/mL (≈ 0.362 µM); in assay [2] it was 0.25 µg/mL (≈ 0.696 µM); with Pseudomonas aeruginosa it was 0.8 µg/mL (≈ 2.23 µM); against Staphylococcus aureus, 0.8 µg/mL (≈ 2.23 µM); in the assay with Streptococcus pyogenes it was 0.8 µg/mL (≈ 2.23 µM).
For the molecule `CCn1cc(C(=O)O)c(=O)c2cc(F)c(N3CCNC(C)C3)cc21` (centres undefined), the MIC against Escherichia coli is 0.2 µg/mL (≈ 0.6 µM); in assay [1] it was 1 µg/mL (≈ 3 µM); in assay [2], 2 µg/mL (≈ 6 µM); in the assay on Pseudomonas aeruginosa it was more than 3.1 µg/mL; in the assay on Staphylococcus aureus, 3.1 µg/mL (≈ 9.3 µM); against Streptococcus pyogenes, more than 3.1 µg/mL.
With `CC1CN(c2cc3c(cc2F)c(=O)c(C(=O)O)cn3C2CCC2)CCN1` (centres undefined), the minimum inhibitory concentration (MIC) was 0.4 µg/mL (≈ 1.11 µM) against Escherichia coli; 0.25 µg/mL (≈ 0.696 µM) in assay [1]; 1 µg/mL (≈ 2.78 µM) in assay [2]; 1.6 µg/mL (≈ 4.45 µM) in the assay on Pseudomonas aeruginosa; 3.1 µg/mL (≈ 8.63 µM) against Staphylococcus aureus; more than 3.1 µg/mL against Streptococcus pyogenes.
Consider `CCN1CCN(c2cc3c(cc2F)c(=O)c(C(=O)O)cn3C(C)C)CC1`, for which the minimum inhibitory concentration (MIC) in the assay with Escherichia coli was 1.6 µg/mL (≈ 4.43 µM); in assay [1] it was 1 µg/mL (≈ 2.77 µM); in assay [2], 4 µg/mL (≈ 11.1 µM); against Pseudomonas aeruginosa it was more than 3.1 µg/mL; in the assay with Staphylococcus aureus it was 3.1 µg/mL (≈ 8.58 µM); against Streptococcus pyogenes it was more than 3.1 µg/mL.
In the case of `CC(C)NCC1CCN(c2cc3c(cc2F)c(=O)c(C(=O)O)cn3C2CC2)C1` (centres undefined), the minimal inhibitory concentration (MIC) in the assay with Escherichia coli is 0.4 µg/mL (≈ 1.03 µM); in assay [1], 0.25 µg/mL (≈ 0.645 µM); in assay [2], 0.5 µg/mL (≈ 1.29 µM); in the assay on Pseudomonas aeruginosa, 3.1 µg/mL (≈ 8 µM); against Staphylococcus aureus it was 0.4 µg/mL (≈ 1.03 µM); against Streptococcus pyogenes it was 1.6 µg/mL (≈ 4.13 µM).
As for `CC1(CN)CCN(c2cc3c(cc2F)c(=O)c(C(=O)O)cn3C2CC2)C1` (centres undefined), the MIC with Escherichia coli was 0.4 µg/mL (≈ 1.11 µM); in assay [1], less than 0.03 µg/mL; in assay [2], 0.06 µg/mL (≈ 0.167 µM); against Pseudomonas aeruginosa, 0.4 µg/mL (≈ 1.11 µM); in the assay with Staphylococcus aureus, 0.1 µg/mL (≈ 0.278 µM); with Streptococcus pyogenes, 0.05 µg/mL (≈ 0.139 µM).
As to `NC1CCN(c2cc3c(cc2F)c(=O)c(C(=O)O)cn3-c2ccc(F)cc2F)C1` (centres undefined), the MIC against Escherichia coli stood at 0.03 µg/mL (≈ 0.0744 µM); in assay [1], 0.13 µg/mL (≈ 0.322 µM); in assay [2], 0.13 µg/mL (≈ 0.322 µM); with Pseudomonas aeruginosa, 0.2 µg/mL (≈ 0.496 µM); in the assay on Staphylococcus aureus, 0.05 µg/mL (≈ 0.124 µM); against Streptococcus pyogenes it was 0.1 µg/mL (≈ 0.248 µM).
In the case of `CC1CN(c2cc3c(cc2F)c(=O)c(C(=O)O)cn3-c2ccc(F)cc2F)CC(C)N1` (centres undefined), the minimal inhibitory concentration (MIC) stood at 0.4 µg/mL (≈ 0.927 µM) with Escherichia coli; 0.25 µg/mL (≈ 0.579 µM) in assay [1]; 0.5 µg/mL (≈ 1.16 µM) in assay [2]; 0.8 µg/mL (≈ 1.85 µM) with Pseudomonas aeruginosa; 0.4 µg/mL (≈ 0.927 µM) in the assay with Staphylococcus aureus; 0.8 µg/mL (≈ 1.85 µM) against Streptococcus pyogenes.
Turning to `CCN1CCN(c2cc3c(cc2F)c(=O)c(C(=O)O)cn3C2CC2)CC1` [ENROFLOXACIN], the MIC against Escherichia coli is 0.05 µg/mL (≈ 0.139 µM); in assay [1], 0.06 µg/mL (≈ 0.167 µM); in assay [2], 0.13 µg/mL (≈ 0.362 µM); in the assay on Pseudomonas aeruginosa it was 0.8 µg/mL (≈ 2.23 µM); against Staphylococcus aureus it was 0.2 µg/mL (≈ 0.556 µM); against Streptococcus pyogenes it was 0.8 µg/mL (≈ 2.23 µM).
With `CCn1cc(C(=O)O)c(=O)c2cc(F)c(N3CCNCC3)cc21` [NORFLOXACIN], the MIC was 0.1 µg/mL (≈ 0.313 µM) in the assay on Escherichia coli; 0.5 µg/mL (≈ 1.57 µM) in assay [1]; 2 µg/mL (≈ 6.26 µM) in assay [2]; 0.8 µg/mL (≈ 2.51 µM) against Pseudomonas aeruginosa; 3.1 µg/mL (≈ 9.71 µM) with Staphylococcus aureus; more than 3.1 µg/mL in the assay with Streptococcus pyogenes.
With `C[C@@H]1CN(c2c(F)c(N)c3c(=O)c(C(=O)O)cn(C4CC4)c3c2F)C[C@H](C)N1` [SPARFLOXACIN], the MIC amounted to 0.025 µg/mL (≈ 0.0637 µM) against Escherichia coli; 0.06 µg/mL (≈ 0.153 µM) in assay [1]; 0.13 µg/mL (≈ 0.331 µM) in assay [2]; 0.8 µg/mL (≈ 2.04 µM) against Pseudomonas aeruginosa; 0.05 µg/mL (≈ 0.127 µM) against Staphylococcus aureus; 0.1 µg/mL (≈ 0.255 µM) in the assay with Streptococcus pyogenes.
For the molecule `CC1CN(c2cc3c(cc2F)c(=O)c(C(=O)O)cn3-c2ccc(F)cc2F)CCN1` (centres undefined) [TEMAFLOXACIN], the MIC is 0.1 µg/mL (≈ 0.24 µM) against Escherichia coli; 0.13 µg/mL (≈ 0.311 µM) in assay [1]; 0.5 µg/mL (≈ 1.2 µM) in assay [2]; 0.8 µg/mL (≈ 1.92 µM) against Pseudomonas aeruginosa; 0.4 µg/mL (≈ 0.958 µM) against Staphylococcus aureus; 0.4 µg/mL (≈ 0.958 µM) in the assay with Streptococcus pyogenes.
